Columns and labels:
[1] = molecular target: T1, Voltage-dependent L-type calcium channel subunit alpha-1C (Oryctolagus cuniculus, UniProt P15381); experiment: Selectivity index was measured as the IC50 needed to depress the heart beat divided by IC50 needed to block [Ca2+] contractions in rabbit aortic strips; format: functional, tissue-based, Aorta
Oryctolagus cuniculus [2] = species: Oryctolagus cuniculus; experiment: Inhibition of electrically stimulated rabbit left atria contraction.; format: functional
Outline: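 Rabbit left atria electrically driven (1 Hz, 10 ms, twice threshold voltage), equilibrated 1–1.5 h. Compounds added cumulatively (10^-10–10^-6 M), diluted from DMSO stocks into Krebs–Henseleit, final DMSO <0.1%. Isometric force recorded; IC50 from contractile force relative to initial control values, with 95% confidence limits.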

Oryctolagus cuniculus [3] = species: Oryctolagus cuniculus; experiment: Blockade of calcium-evoked contractions evaluated in depolarized rabbit aortic strips; format: functional; conditions: Aorta
Outline: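 Male New Zealand rabbit thoracic aorta, helicoidal strips, 2.5 g preload, Krebs–bicarbonate, 37 °C, 95% O2/5% CO2, pH 7.4. After 1 h equilibration, depolarized with 35 mM K+; 1.5 mM Ca2+ added 10 min later, repeated until reproducible. Compound at increasing concentrations from 20 min before and during Ca2+ addition; responses normalized to initial tension; IC50 by Finney method.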

Oryctolagus cuniculus [4] = species: Oryctolagus cuniculus; experiment: Relative potency evaluated (relative potency = IC50 of compound / IC50 of nifedipine) in rabbit; format: functional
[5] = molecular target: T1, Voltage-dependent L-type calcium channel subunit alpha-1C; experiment: Blockade of calcium-evoked contractions in depolarized aortic strips; format: functional, tissue-based, Aorta
Oryctolagus cuniculus [6] = species: Oryctolagus cuniculus; experiment: Relative potency was evaluated. (relative potency = IC50 of compound / IC50 of nifedipine); format: functional
Oryctolagus cuniculus [7] = species: Oryctolagus cuniculus; experiment: Recovery of the initial contraction of rabbit aortic strips, blocked at 10e-7 M concentration.; conditions: Aorta

T1 sequence (P15381 whole entry): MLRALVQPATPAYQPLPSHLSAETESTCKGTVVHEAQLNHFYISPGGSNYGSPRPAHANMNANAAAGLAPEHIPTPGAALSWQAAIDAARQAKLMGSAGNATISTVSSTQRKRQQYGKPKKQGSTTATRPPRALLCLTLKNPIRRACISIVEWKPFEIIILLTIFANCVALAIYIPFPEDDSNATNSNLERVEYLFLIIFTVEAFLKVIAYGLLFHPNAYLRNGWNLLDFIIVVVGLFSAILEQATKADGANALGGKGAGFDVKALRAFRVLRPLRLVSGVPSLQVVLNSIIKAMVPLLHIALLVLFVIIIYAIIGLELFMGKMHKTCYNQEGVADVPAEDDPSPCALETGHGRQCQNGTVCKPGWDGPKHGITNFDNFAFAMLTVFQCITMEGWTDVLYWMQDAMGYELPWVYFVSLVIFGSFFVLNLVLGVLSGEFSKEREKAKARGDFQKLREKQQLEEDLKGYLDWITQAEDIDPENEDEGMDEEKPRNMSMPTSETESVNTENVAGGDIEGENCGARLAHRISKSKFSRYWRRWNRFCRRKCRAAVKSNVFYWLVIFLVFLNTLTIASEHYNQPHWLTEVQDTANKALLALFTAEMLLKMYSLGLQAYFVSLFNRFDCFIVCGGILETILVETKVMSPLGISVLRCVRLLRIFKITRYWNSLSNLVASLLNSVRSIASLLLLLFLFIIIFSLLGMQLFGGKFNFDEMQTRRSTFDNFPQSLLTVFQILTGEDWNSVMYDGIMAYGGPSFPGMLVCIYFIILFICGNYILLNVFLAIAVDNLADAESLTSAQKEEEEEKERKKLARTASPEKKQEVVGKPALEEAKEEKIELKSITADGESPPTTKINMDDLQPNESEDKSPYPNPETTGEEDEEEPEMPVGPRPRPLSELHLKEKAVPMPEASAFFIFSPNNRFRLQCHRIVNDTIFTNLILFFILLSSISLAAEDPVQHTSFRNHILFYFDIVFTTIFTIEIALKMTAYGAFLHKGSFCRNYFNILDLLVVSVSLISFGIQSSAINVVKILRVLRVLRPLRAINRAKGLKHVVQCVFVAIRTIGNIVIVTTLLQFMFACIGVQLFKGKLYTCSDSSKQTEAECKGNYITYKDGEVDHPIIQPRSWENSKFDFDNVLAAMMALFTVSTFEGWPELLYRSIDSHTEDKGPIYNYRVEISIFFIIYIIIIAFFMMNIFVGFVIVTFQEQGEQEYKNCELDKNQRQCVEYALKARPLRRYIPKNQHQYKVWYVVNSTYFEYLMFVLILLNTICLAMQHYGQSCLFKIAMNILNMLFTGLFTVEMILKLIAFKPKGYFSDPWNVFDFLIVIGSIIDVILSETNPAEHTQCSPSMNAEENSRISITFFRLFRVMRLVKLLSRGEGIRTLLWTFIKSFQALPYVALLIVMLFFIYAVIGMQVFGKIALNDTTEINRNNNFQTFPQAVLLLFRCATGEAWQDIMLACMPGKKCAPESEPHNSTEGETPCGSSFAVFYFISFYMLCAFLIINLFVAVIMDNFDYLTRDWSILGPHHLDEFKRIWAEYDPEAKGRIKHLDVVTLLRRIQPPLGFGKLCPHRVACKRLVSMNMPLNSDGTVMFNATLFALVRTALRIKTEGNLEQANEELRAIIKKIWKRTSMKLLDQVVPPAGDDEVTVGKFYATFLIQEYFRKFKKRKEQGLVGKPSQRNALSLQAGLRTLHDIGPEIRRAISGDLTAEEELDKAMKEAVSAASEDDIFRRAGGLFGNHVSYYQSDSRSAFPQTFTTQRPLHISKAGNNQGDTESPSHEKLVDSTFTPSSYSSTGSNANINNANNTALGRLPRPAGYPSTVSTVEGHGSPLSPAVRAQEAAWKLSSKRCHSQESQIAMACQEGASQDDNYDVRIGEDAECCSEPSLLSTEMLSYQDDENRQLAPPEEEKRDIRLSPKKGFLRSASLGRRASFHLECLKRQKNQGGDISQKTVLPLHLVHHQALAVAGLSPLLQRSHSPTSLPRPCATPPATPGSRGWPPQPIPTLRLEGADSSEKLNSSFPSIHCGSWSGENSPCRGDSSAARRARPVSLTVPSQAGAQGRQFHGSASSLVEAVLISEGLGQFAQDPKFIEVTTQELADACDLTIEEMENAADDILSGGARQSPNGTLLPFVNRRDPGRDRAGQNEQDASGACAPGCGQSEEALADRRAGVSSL

| SMILES | IC50 (Oryctolagus cuniculus [3]) [nM] | Relative potency (Oryctolagus cuniculus [4]) | also measured |
| --- | --- | --- | --- |
| CCO/C(O)=C1\C(C)=NC(C)=C(C(=O)OCCCN2C(=O)c3ccccc3S2(=O)=O)C1c1ccccc1[N+](=O)[O-] (stereo unspecified) | 2.6 | 1.1 | – |
| CC1=NC(C)=C(C(=O)OCCCN2C(=O)c3ccccc3S2(=O)=O)C(c2ccccc2[N+](=O)[O-])/C1=C(\O)OCC1CCCCO1 (stereo unspecified) | 11.5 | 0.3 | – |
| CCCO/C(O)=C1\C(C)=NC(C)=C(C(=O)OCN2C(=O)c3ccccc3S2(=O)=O)C1c1cccc([N+](=O)[O-])c1 (stereo unspecified) | – | – | IC50 [5]: 64.5 nM; Relative potency (Oryctolagus cuniculus [6]): <0.1 |
| CO/C(O)=C1\C(C)=NC(C)=C(C(=O)OCN2C(=O)c3ccccc3S2(=O)=O)C1c1cccc([N+](=O)[O-])c1 (stereo unspecified) | – | – | IC50 [5]: 15.1 nM; Relative potency (Oryctolagus cuniculus [6]): 0.2 |
| CC1=NC(C)=C(C(=O)OCCCN2C(=O)c3ccccc3S2(=O)=O)C(c2cccc(Cl)c2Cl)/C1=C(\O)OCC1CCCCO1 (stereo unspecified) | 4 | 0.7 | – |
| COCCO/C(O)=C1\C(C)=NC(C)=C(C(=O)OCCCN2C(=O)c3ccccc3S2(=O)=O)C1c1ccccc1[N+](=O)[O-] (stereo unspecified) | 2.7 | 1.1 | – |
| CC1=NC(C)=C(C(=O)OCCN2C(=O)c3ccccc3S2(=O)=O)C(c2cccc(Cl)c2Cl)/C1=C(\O)OCC1CCCO1 (stereo unspecified) | 2.1 | 1.4 | – |
| CCO/C(O)=C1\C(C)=NC(C)=C(C(=O)OCCN2C(=O)c3ccccc3S2(=O)=O)C1c1cccc([N+](=O)[O-])c1 (stereo unspecified) | 2.6 | 1.1 | – |
| CO/C(O)=C1\C(C)=NC(C)=C(C(=O)OCN2C(=O)c3ccccc3S2(=O)=O)C1c1cccc(Cl)c1Cl (stereo unspecified) | – | – | IC50 [5]: 5.1 nM; Relative potency (Oryctolagus cuniculus [6]): 0.6 |
| CC1=NC(C)=C(C(=O)OCN2C(=O)c3ccccc3S2(=O)=O)C(c2ccccc2Cl)/C1=C(\O)OCC1CCCO1 (stereo unspecified) | – | – | IC50 [5]: 10.1 nM; Relative potency (Oryctolagus cuniculus [6]): 0.3 |
| CO/C(O)=C1\C(C)=NC(C)=C(C(=O)OCCN2C(=O)c3ccccc3S2(=O)=O)C1c1cccc(Cl)c1Cl (stereo unspecified) | 17.3 | 0.2 | – |
| COCCO/C(O)=C1\C(C)=NC(C)=C(C(=O)OCCN2C(=O)c3ccccc3S2(=O)=O)C1c1ccccc1Cl (stereo unspecified) | 22.9 | 0.1 | Recovery (Oryctolagus cuniculus [7]): 0.5% |
| CC1=NC(C)=C(C(=O)OCN2C(=O)c3ccccc3S2(=O)=O)C(c2cccc([N+](=O)[O-])c2)/C1=C(\O)OCC1CCCCO1 (stereo unspecified) | – | – | IC50 [5]: 13.3 nM; Relative potency (Oryctolagus cuniculus [6]): 0.2 |
| COCCO/C(O)=C1\C(C)=NC(C)=C(C(=O)OCCN2C(=O)c3ccccc3S2(=O)=O)C1c1ccccc1C(F)(F)F (stereo unspecified) | 1.4 | 2.1 | – |
| CCO/C(O)=C1\C(C)=NC(C)=C(C(=O)OCCCN2C(=O)c3ccccc3S2(=O)=O)C1c1ccccc1Cl (stereo unspecified) | 3.9 | 0.7 | – |
| CC1=NC(C)=C(C(=O)OCCN2C(=O)c3ccccc3S2(=O)=O)C(c2ccccc2Cl)/C1=C(\O)OC(C)(C)C (stereo unspecified) | 4.5 | 0.6 | – |
| CO/C(O)=C1\C(C)=NC(C)=C(C(=O)OCN2C(=O)c3ccccc3S2(=O)=O)C1c1ccccc1[N+](=O)[O-] (stereo unspecified) | – | – | IC50 [5]: 30.9 nM; Relative potency (Oryctolagus cuniculus [6]): 0.1 |

| SMILES | IC50 (Oryctolagus cuniculus [3]) [nM] | Relative potency (Oryctolagus cuniculus [4]) | also measured |
| --- | --- | --- | --- |
| CO/C(O)=C1\C(C)=NC(C)=C(C(=O)OCCCN2C(=O)c3ccccc3S2(=O)=O)C1c1ccccc1[N+](=O)[O-] (stereo unspecified) | 1.5 | 1.9 | Selectivity index [1]: 80; IC50 (Oryctolagus cuniculus [2]): 120 nM; Recovery (Oryctolagus cuniculus [7]): 18.8% |
| CC1=NC(C)=C(C(=O)OCN2C(=O)c3ccccc3S2(=O)=O)C(c2ccccc2[N+](=O)[O-])/C1=C(\O)OCC1CCCCO1 (stereo unspecified) | – | – | IC50 [5]: 25.1 nM; Relative potency (Oryctolagus cuniculus [6]): 0.1 |
| CC1=NC(C)=C(C(=O)OCN2C(=O)c3ccccc3S2(=O)=O)C(c2ccccc2C(F)(F)F)/C1=C(\O)OCC1CCCCO1 (stereo unspecified) | – | – | IC50 [5]: 3.6 nM; Relative potency (Oryctolagus cuniculus [6]): 0.8 |
| COCCO/C(O)=C1\C(C)=NC(C)=C(C(=O)OCCN2C(=O)c3ccccc3S2(=O)=O)C1c1cccc([N+](=O)[O-])c1 (stereo unspecified) | 28.8 | 0.1 | – |
| CC1=NC(C)=C(C(=O)OCCN2C(=O)c3ccccc3S2(=O)=O)C(c2ccccc2C(F)(F)F)/C1=C(\O)OCC1CCCCO1 (stereo unspecified) | 25.5 | 0.1 | – |
| CC1=NC(C)=C(C(=O)OCN2C(=O)c3ccccc3S2(=O)=O)C(c2cccc([N+](=O)[O-])c2)/C1=C(\O)OC(C)(C)C (stereo unspecified) | – | – | IC50 [5]: 7.8 nM; Relative potency (Oryctolagus cuniculus [6]): 0.4 |
| COCCO/C(O)=C1\C(C)=NC(C)=C(C(=O)OCN2C(=O)c3ccccc3S2(=O)=O)C1c1cccc(Cl)c1Cl (stereo unspecified) | – | – | IC50 [5]: 2.9 nM; Relative potency (Oryctolagus cuniculus [6]): 1 |
| CC1=NC(C)=C(C(=O)OCCCN2C(=O)c3ccccc3S2(=O)=O)C(c2ccccc2C(F)(F)F)/C1=C(\O)OC(C)C (stereo unspecified) | 2.7 | 1.1 | – |
| CO/C(O)=C1\C(C)=NC(C)=C(C(=O)OCCCN2C(=O)c3ccccc3S2(=O)=O)C1c1cccc([N+](=O)[O-])c1 (stereo unspecified) | 2.6 | 1.1 | – |
| COCCO/C(O)=C1\C(C)=NC(C)=C(C(=O)OCCCN2C(=O)c3ccccc3S2(=O)=O)C1c1ccccc1Cl (stereo unspecified) | 2.9 | 1 | – |
| CC1=NC(C)=C(C(=O)OCCCN2C(=O)c3ccccc3S2(=O)=O)C(c2ccccc2Cl)/C1=C(\O)OCC1CCCO1 (stereo unspecified) | 7.1 | 0.4 | – |
| CC1=NC(C)=C(C(=O)OCN2C(=O)c3ccccc3S2(=O)=O)C(c2ccccc2[N+](=O)[O-])/C1=C(\O)OC(C)C (stereo unspecified) | – | – | IC50 [5]: 1.4 nM; Relative potency (Oryctolagus cuniculus [6]): 2.1 |
| CC1=NC(C)=C(C(=O)OCCCN2C(=O)c3ccccc3S2(=O)=O)C(c2cccc(Cl)c2Cl)/C1=C(\O)OC(C)(C)C (stereo unspecified) | 3.1 | 0.2 | – |
| CC1=NC(C)=C(C(=O)OCCCN2C(=O)c3ccccc3S2(=O)=O)C(c2ccccc2[N+](=O)[O-])/C1=C(\O)OCC1CCCO1 (stereo unspecified) | 6.8 | 0.4 | – |
| CO/C(O)=C1\C(C)=NC(C)=C(C(=O)OCCN2C(=O)c3ccccc3S2(=O)=O)C1c1cccc([N+](=O)[O-])c1 (stereo unspecified) | 39.8 | 0.1 | – |
| CCO/C(O)=C1\C(C)=NC(C)=C(C(=O)OCCCN2C(=O)c3ccccc3S2(=O)=O)C1c1cccc([N+](=O)[O-])c1 (stereo unspecified) | 1.9 | 1.5 | – |
| CC1=NC(C)=C(C(=O)OCCN2C(=O)c3ccccc3S2(=O)=O)C(c2ccccc2[N+](=O)[O-])/C1=C(\O)OC(C)(C)C (stereo unspecified) | 0.7 | 4.1 | Selectivity index [1]: 41; IC50 (Oryctolagus cuniculus [2]): 28.5 nM; Recovery (Oryctolagus cuniculus [7]): 0.2% |

Continued by falling IC50 (Oryctolagus cuniculus [3]), values first:

| IC50 (Oryctolagus cuniculus [3]) [nM] | SMILES | Relative potency (Oryctolagus cuniculus [4]) | also measured |
| --- | --- | --- | --- |
| 11.1 | CC1=NC(C)=C(C(=O)OCCN2C(=O)c3ccccc3S2(=O)=O)C(c2cccc(Cl)c2Cl)/C1=C(\O)OCC1CCCCO1 (stereo unspecified) | 0.3 | – |
| 10.5 | CC1=NC(C)=C(C(=O)OCCCN2C(=O)c3ccccc3S2(=O)=O)C(c2cccc([N+](=O)[O-])c2)/C1=C(\O)OCC1CCCO1 (stereo unspecified) | 0.3 | – |
| 10 | CCO/C(O)=C1\C(C)=NC(C)=C(C(=O)OCCN2C(=O)c3ccccc3S2(=O)=O)C1c1ccccc1Cl (stereo unspecified) | 0.3 | – |
| 7 | CC1=NC(C)=C(C(=O)OCCCN2C(=O)c3ccccc3S2(=O)=O)C(c2ccccc2Cl)/C1=C(\O)OCC1CCCCO1 (stereo unspecified) | 0.4 | – |
| 7 | COCCO/C(O)=C1\C(C)=NC(C)=C(C(=O)OCCN2C(=O)c3ccccc3S2(=O)=O)C1c1cccc(Cl)c1Cl (stereo unspecified) | 0.4 | – |
| 6.8 | COCCO/C(O)=C1\C(C)=NC(C)=C(C(=O)OCCCN2C(=O)c3ccccc3S2(=O)=O)C1c1cccc([N+](=O)[O-])c1 (stereo unspecified) | 0.4 | – |
| 4 | CCO/C(O)=C1\C(C)=NC(C)=C(C(=O)OCCN2C(=O)c3ccccc3S2(=O)=O)C1c1cccc(Cl)c1Cl (stereo unspecified) | 0.7 | – |
| 3.7 | CC1=NC(C)=C(C(=O)OCCCN2C(=O)c3ccccc3S2(=O)=O)C(c2ccccc2C(F)(F)F)/C1=C(\O)OCC1CCCO1 (stereo unspecified) | 0.8 | – |
| 3.5 | CC1=NC(C)=C(C(=O)OCCN2C(=O)c3ccccc3S2(=O)=O)C(c2ccccc2Cl)/C1=C(\O)OCC1CCCO1 (stereo unspecified) | 0.8 | – |
| 3.1 | CC1=NC(C)=C(C(=O)OCCN2C(=O)c3ccccc3S2(=O)=O)C(c2ccccc2Cl)/C1=C(\O)OC(C)C (stereo unspecified) | 0.9 | – |
| 2.5 | CC1=NC(C)=C(C(=O)OCCN2C(=O)c3ccccc3S2(=O)=O)C(c2ccccc2C(F)(F)F)/C1=C(\O)OCC1CCCO1 (stereo unspecified) | 1.2 | – |
| 1.8 | CO/C(O)=C1\C(C)=NC(C)=C(C(=O)OCCCN2C(=O)c3ccccc3S2(=O)=O)C1c1ccccc1Cl (stereo unspecified) | 1.6 | Selectivity index [1]: 77; IC50 (Oryctolagus cuniculus [2]): 140 nM; Recovery (Oryctolagus cuniculus [7]): 6.05% |
| 1.4 | COCCO/C(O)=C1\C(C)=NC(C)=C(C(=O)OCCCN2C(=O)c3ccccc3S2(=O)=O)C1c1ccccc1C(F)(F)F (stereo unspecified) | 2.1 | Selectivity index [1]: 16; IC50 (Oryctolagus cuniculus [2]): 21.8 nM; Recovery (Oryctolagus cuniculus [7]): 18.3% |
| 1.3 | CC1=NC(C)=C(C(=O)OCCCN2C(=O)c3ccccc3S2(=O)=O)C(c2ccccc2Cl)/C1=C(\O)OC(C)C (stereo unspecified) | 2.2 | Selectivity index [1]: 37; IC50 (Oryctolagus cuniculus [2]): 48 nM |
| 1 | CC1=NC(C)=C(C(=O)OCCCN2C(=O)c3ccccc3S2(=O)=O)C(c2cccc([N+](=O)[O-])c2)/C1=C(\O)OC(C)C (stereo unspecified) | 2.9 | Selectivity index [1]: 205; IC50 (Oryctolagus cuniculus [2]): 210 nM; Recovery (Oryctolagus cuniculus [7]): 1.6% |
| 0.8 | CCO/C(O)=C1\C(C)=NC(C)=C(C(=O)OCCCN2C(=O)c3ccccc3S2(=O)=O)C1c1ccccc1C(F)(F)F (stereo unspecified) | 3.6 | Selectivity index [1]: 163; IC50 (Oryctolagus cuniculus [2]): 124 nM; Recovery (Oryctolagus cuniculus [7]): 1.2% |
